Assay results as given in ChEMBL document CHEMBL1165925, “Identification of new non-carboxylic acid containing inhibitors of aldose reductase” (Bioorg Med Chem, 2010).

How the values were obtained:
[1] = target: Aldo-keto reductase family 1 member B1 (Bos taurus) (UniProt P16116); assay: Inhibition of bovine lens aldose reductase at 25 uM
In short: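 Bovine lens enzyme was purified by DE-52 and Matrex Orange A chromatography. Assay used glyceraldehyde as substrate in 0.25 M sodium phosphate pH 6.8, with 0.38 M ammonium sulfate, 0.11 mM NADPH and 0.5 mM EDTA. Inhibitor was added in DMSO, final 1% v/v. Read-out is NADPH oxidation, given as percent inhibition at a single concentration.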

[2] = target: Aldo-keto reductase family 1 member B1 (Bos taurus, UniProt P16116); assay: Inhibition of bovine lens aldose reductase
In short: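 Enzyme purified from bovine lens by DE-52 ion exchange then Matrex Orange A affinity chromatography (0.93 U/mg) and kept at 4 °C in 10 mM sodium phosphate pH 7.0 with 2 mM DTT. At least five inhibitor concentrations (20–80% inhibition), each tested at least in triplicate. IC50 from one-site competition nonlinear fit; 95% CL.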

In the case of `O=C1S/C(=C\c2ccc(-c3ccccc3)cc2)C(=O)N1CC(O)(O)C(F)(F)F`, the inhibition [1] is reported as 45%.
`COc1cccc(/C=C2\SC(=O)N(CC(=O)C(F)(F)F)C2=O)c1` showed an IC50 [2] of 23.3 µM.
For `O=C1S/C(=C\c2cccc(O)c2)C(=O)N1CC(=O)C(F)(F)F`, the IC50 [2] was 12.3 µM.
With `O=C1S/C(=C\c2ccc(O)cc2)C(=O)N1CC(O)(O)C(F)(F)F` the IC50 [2] was 3 µM.
`O=C1S/C(=C\c2cccc(Oc3ccccc3)c2)C(=O)N1CC(O)(O)C(F)(F)F` gave an inhibition [1] of 64%.
In the case of `O=C1S/C(=C\c2ccc3ccccc3c2)C(=O)N1CC(O)(O)C(F)(F)F`, the inhibition [1] is reported as 59%.
For `O=C1S/C(=C\c2ccc(O)cc2)C(=O)N1CC(=O)C(F)(F)F`, the IC50 [2] was 3 µM.
For `O=C1S/C(=C\c2ccc(-c3ccccc3)cc2)C(=O)N1CC(=O)C(F)(F)F`, the inhibition [1] was 45%.
`O=C1S/C(=C\c2ccc(OCc3ccccc3)cc2)C(=O)N1CC(O)(O)C(F)(F)F` was tested, and the IC50 [2] was > 9 µM.
`O=C1S/C(=C\c2ccc3ccccc3c2)C(=O)N1CC(=O)C(F)(F)F` was tested, and the inhibition [1] was 59%.
Compound `COc1ccc(/C=C2\SC(=O)N(CC(=O)C(F)(F)F)C2=O)cc1` has an IC50 [2] of 17.4 µM.
With `O=C1S/C(=C\c2ccc(OCc3ccccc3)cc2)C(=O)N1CC(=O)C(F)(F)F` the IC50 [2] was > 9 µM.
In the case of `O=C1S/C(=C\c2cccc(O)c2)C(=O)N1CC(O)(O)C(F)(F)F`, the IC50 [2] is reported as 12.3 µM.
`COc1cccc(/C=C2\SC(=O)N(CC(O)(O)C(F)(F)F)C2=O)c1` showed an IC50 [2] of 23.3 µM.
`O=C1S/C(=C\c2cccc3ccccc23)C(=O)N1CC(O)(O)C(F)(F)F` gave an inhibition [1] of 52%.
In the case of `O=C1S/C(=C\c2cccc3ccccc23)C(=O)N1CC(=O)C(F)(F)F`, the inhibition [1] is reported as 52%.
Work on `COc1ccc(/C=C2\SC(=O)N(CC(O)(O)C(F)(F)F)C2=O)cc1` yielded an IC50 [2] of 17.4 µM.
Work on `O=C1S/C(=C\c2cccc(Oc3ccccc3)c2)C(=O)N1CC(=O)C(F)(F)F` yielded an inhibition [1] of 64%.
Compound `O=C1S/C(=C\c2ccc(Oc3ccccc3)cc2)C(=O)N1CC(O)(O)C(F)(F)F` has an IC50 [2] of 8.3 µM.
For `O=C1S/C(=C\c2ccc(Oc3ccccc3)cc2)C(=O)N1CC(=O)C(F)(F)F`, the IC50 [2] was 8.3 µM.
